Screening data from PubChem.
Hits are enriched below; roughly 1% of the tested compounds scored in any of these assays.
LYPLA2 inh = LYPLA2 inhibitors, primary screen, counter-screen for PME1 inhibitor project, biochemical, fluorescence polarization, FP-Rh probe ABPP; inhibition, % at 5.9 µM; recombinant LYPLA2; hit rate 0.38% among 320,000;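 active = inhibition above the screen-wide mean plus 3 SD, limit set per campaign, cut at about 26% in these data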;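 also: 0% = LYPLA2 with DMSO and 100% = wells lacking LYPLA2 enzyme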
procasp7 counter = procaspase-7 activators, primary screen, counter-screen for procaspase-3 activator project, biochemical, absorbance, HTS, human | Caspase-7 (Homo sapiens), P55210 | recombinant procaspase-7, Ac-DEVD-pNA absorbance 405 nm; D23A/D198A/D206A triple mutant, cannot self-cleave; scale: DMSO 0, 5 µM enzyme 100 | activation, % at 8.5 µM | hit rate 0.093% among 330,000;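 active = percent activation above the screen-wide mean plus 3 SD, cut at about 25% in these data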
Target sequence (P55210 whole entry D23A/D198A/D206A): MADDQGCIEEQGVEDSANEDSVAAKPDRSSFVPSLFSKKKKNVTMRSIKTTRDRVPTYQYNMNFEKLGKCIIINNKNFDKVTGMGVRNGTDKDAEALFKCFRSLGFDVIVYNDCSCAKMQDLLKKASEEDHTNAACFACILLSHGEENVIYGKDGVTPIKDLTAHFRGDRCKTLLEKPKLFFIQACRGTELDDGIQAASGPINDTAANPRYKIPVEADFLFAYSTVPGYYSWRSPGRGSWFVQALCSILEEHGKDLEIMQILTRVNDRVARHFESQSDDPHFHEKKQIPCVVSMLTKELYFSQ
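Assay system: Uncleavable procaspase-7 mutant enzyme; Input: 2 µM procaspase-7 mutant as dispensed; Also added: DEVD-pNA substrate; Medium: Zinc-free HEPES pH 7.4 with 300 mM NaCl, 0.01% Triton X-100; Timing: 1 h compound preincubation, 2 h substrate cleavage, 25 °C; Measured by: Epi-absorbance of released pNA at 405 nm, two timepoints.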
PME-1 primary = PME-1 inhibitors via competitive probe labeling, primary screen, biochemical, fluorescence polarization, FP-Rh probe, HTS | Protein phosphatase methylesterase 1 (Homo sapiens), Q9Y570 | recombinant PME-1 | hit rate 0.53% among 320,000 | inhibition, % at 5.9 µM | AID 2130, 2009;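 active = inhibition above the campaign mean of all compounds plus 3 SD, cut at about 26% in these data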;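 also: competitive labeling of PME-1 active site by serine hydrolase directed probe; 0% = PME-1 with DMSO and 100% = wells lacking PME-1 enzyme; inhibitors block probe labeling so polarization falls and inhibition rises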
LYPLA1 counter = LYPLA1 inhibitors, primary screen, counter-screen for PME1 inhibitor project, biochemical, fluorescence polarization, FP-Rh probe ABPP | inhibition, % at 5.9 µM | recombinant LYPLA1 | AID 2174, 2009 | hit rate 0.16% among 320,000;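 active = inhibition above the mean of all tested compounds plus 3 SD, set per campaign, cut at about 14% in these data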;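 also: inhibitors block serine hydrolase probe labeling of LYPLA1 so polarization falls; 0% = enzyme with DMSO and 100% = wells lacking LYPLA1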
procasp3 activ = activators of human procaspase-3 D3A mutant, primary screen, biochemical, absorbance, PC-3 D3A mutant, single concentration | hit rate 0.11% among 330,000 | AID 463141, 2010 | recombinant procaspase-3 D3A, Ac-DEVD-pNA absorbance 405 nm | Caspase-3 (Homo sapiens), P42574 | activation, % at 8.5 µM;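 active = activation above the mean of all tested compounds plus 3 SD, cut at about 21% in these data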;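 also: 0% = DMSO alone and 100% = DMSO wells spiked with extra 5 µM PC-3 D3A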
Target sequence (P42574 whole entry D9A/D28A/D175A): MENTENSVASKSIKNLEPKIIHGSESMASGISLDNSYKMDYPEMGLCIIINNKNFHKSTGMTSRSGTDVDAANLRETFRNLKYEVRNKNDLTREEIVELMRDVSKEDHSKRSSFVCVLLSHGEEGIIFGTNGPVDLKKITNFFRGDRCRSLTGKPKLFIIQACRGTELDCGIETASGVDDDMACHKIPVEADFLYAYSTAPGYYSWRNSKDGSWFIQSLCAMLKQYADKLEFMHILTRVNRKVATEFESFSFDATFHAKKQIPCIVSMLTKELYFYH
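Test system: Procaspase-3 D3A mutant, all three cleavage aspartates alanine | Dosing: Single dose, 8.5 µM nominal compound, 0.8% DMSO | Schedule: 1 h preincubation, 2 h reaction | Technique: 405 nm absorbance of p-nitroaniline, reads at 0 and 120 min | Repeats: One well per compound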
Fam108B inh = mouse Fam108B serine hydrolase inhibitors, primary screen, counter-screen for RBBP9 inhibitor project, biochemical, fluorescence polarization. inhibition, % at 9.51 µM. hit rate 0.33% among 300,000. AID 1947, 2009. recombinant Fam108B, FP-Rh probe fluorescence polarization;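 active = inhibition above the screen mean inhibition plus 3 SD, computed separately per campaign, cut at about 18% in these data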;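 also: inhibitors lower polarization as less probe binds the enzyme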
PC3 D3A act = procaspase-3 activators, counter-screen for dual procaspase-3/7 activator project, biochemical, absorbance, PC-3 D3A mutant, human. shares compounds with procasp7 counter. recombinant PC-3 D3A, Ac-DEVD-pNA absorbance 405 nm; aspartates 9, 28, 175 changed to alanine; 100% = enzyme control. activation, % at 8.5 µM. 290 tested, under 10 active;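 active = mean percent activation across triplicates above a set limit taken from the earlier primary procaspase-3 screen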;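 also: 0% = DMSO wells and 100% = DMSO wells with 5 µM added PC-3 D3A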
PC7 dual conf = activation of procaspase-7 enzyme – biochemical, absorbance, human, dual procaspase-3/-7 activator project, confirmation; shares compounds with procasp7 counter; recombinant procaspase-7, Ac-DEVD-pNA absorbance 405 nm; D23A/D198A/D206A mutant that cannot self-cleave; activation, % at 8.5 µM; 290 tested, under 10 active;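 active = mean activation above a set limit carried over from the earlier primary screen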;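 also: 0% = DMSO only and 100% = DMSO with added 5 µM PC-7 enzyme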
* hit, by the source's call; x = no result shown.

SMILES	LYPLA2 inh	procasp7 counter	PME-1 primary	LYPLA1 counter	procasp3 activ	Fam108B inh	PC3 D3A act	PC7 dual conf
O=c1c2[nH]c3ccccc3c2ncn1CCC1=CCCCC1	6	-1	1	2	7	1	x	x
COc1ccccc1OCC(=O)NCCS(=O)(=O)N1CCN(c2ccc(F)cc2)CC1	5	1	-4	1	-3	4	x	x
COCc1nnc(NC(=O)CSc2ccccc2)s1	9	2	0	6	13	5	x	x
CCN(CC)c1ccc(/C=N/NC(=S)NCc2ccc(OC)cc2)cc1	4	37*	1	-5	44*	4	-30	-30
OC[C@@H]1[C@@H](c2ccccc2)C(c2ccc(F)cc2)=NN1c1ccccc1	x	29*	x	x	16	x	-29	-35
Nc1nc(-c2ccc(Br)cc2)cs1	10	-15	6	4	-19	0	x	x
Cc1ccccc1N(C(=O)c1snc(C(N)=O)c1N)C(C(=O)NCC1CCCO1)c1ccc(F)cc1 (stereo not given)	0	-1	0	-3	-9	0	x	x
CCCN(CC(=O)Nc1ccccc1C)C(=O)C1CCN(C(=O)Nc2ccccc2)CC1	-2	3	0	2	2	2	x	x
COc1ccc2c(c1)sc(N)[n+]2Cc1cc(C)cc2cccnc12	18	-8	11	0	2	-3	x	x
COc1ccc(S(=O)(=O)N2CCN(C(=O)COc3ccc(C)c(C)c3)CC2)cc1OC	2	39*	3	0	-2	2	1	-2
Cn1c(CC(=O)Nc2ccccc2F)nnc1SCC(=O)Nc1nncs1	3	38*	7	-2	0	-6	3	-1
COCc1nnc(NC(=O)CCSc2ccccc2)s1	2	27*	5	6	1	6	4	0
CCOC(=O)C1=C(C)NC(C)=C(C(=O)OCC)C1/C=C/c1ccccc1OC	10	29*	5	1	15	-3	-28	-23
COc1ccc(C2CC(c3cccc(C(F)(F)F)c3)=NN2c2ccc(S(N)(=O)=O)cc2)cc1 (stereo not given)	x	53*	x	x	44*	x	-30	-35
O=C(CSc1nc2ccccc2nc1N1CCCC1)Nc1ccc(F)cc1	-4	41*	1	-4	2	-2	-30	-34
Cc1nnc(SC(C)C(=O)Nc2ccc(Cl)cc2Cl)[nH]c1=O (stereo not given)	x	2	x	x	5	x	x	x
Fc1ccc(C2=NN(c3ccccc3)C(c3ccco3)C2)cc1 (stereo not given)	5	44*	4	4	32*	7	-29	-34
O=C(Nc1ccc(Cc2ccncc2)cc1)C1CCC(N2C(=O)C3C4C=CC(C5CC45)C3C2=O)CC1 (stereo not given)	1	30*	3	1	-6	1	2	27*
CC(=O)N1CC23C=CC(CC2CC12CCCCCC2)O3 (stereo not given)	-4	4	-2	-2	9	3	x	x
Cc1coc2c(C)c3oc(=O)c(CCC(=O)NCCCN4CCCC4=O)c(C)c3cc12	2	-6	-3	-2	2	1	x	x
COc1cccc(N(C(=O)c2snc(C(N)=O)c2N)C(C(=O)NCc2ccccc2)c2ccc(O)cc2)c1 (stereo not given)	-9	79*	-1	-8	33*	0	-4	-11
C=CCSC1=N/C(=C\C=C\c2ccco2)C(=O)S1	4	-12	2	3	-4	16	x	x
COCCn1c(C)cc(C(=O)COc2ccc(C)nc2[N+](=O)[O-])c1C	6	-42	-19	5	-29	3	x	x
O=C(CSc1ccccn1)Nc1ccc2c(c1)C(=O)c1ccccc1C2=O	-1	0	0	-3	-1	4	x	x
CCOc1ccc(-n2c(SCC(=O)Nc3ccc(OC)cc3)nc3c(c2=O)SCC3)cc1	-4	68*	-4	2	3	10	0	1
SMILES	LYPLA2 inh	procasp7 counter	PME-1 primary	LYPLA1 counter	procasp3 activ	Fam108B inh	PC3 D3A act	PC7 dual conf
NS(=O)(=O)c1ccc(NC(=O)/C=C/c2cn(-c3ccccc3)nc2-c2cccc(Cl)c2)cc1	-200	72*	-164	-90	55*	-135	-28	-6
OC[C@@H]1[C@@H](c2ccccc2)C(c2ccccc2)=NN1c1ccccc1	x	31*	x	x	17	x	-30	-36
COc1ccc(/C=C/C(=O)N2CCCc3ccccc32)cc1	4	-7	-13	1	-5	2	x	x
Cc1ccccc1/C=N/Nc1nc2ccccc2[nH]1	1	-2	-40	1	-9	5	x	x
Cc1cc(C)c2oc(C(=O)N3CCN(C)CC3)cc(=O)c2c1	0	8	1	8	1	-3	x	x
CCN(CC)c1ccc(/C=N/NC(=S)NCc2ccccc2)cc1	5	43*	8	0	67*	7	-26	-29
Cc1c(C(C)C[C@H](C)O)oc(=O)c2c1Oc1c(C)c(C(C)C[C@H](C)O)oc(=O)c1C2 (stereo not given in full)	-1	-2	2	1	1	x	x	x
COc1cc(/C=C/C(=O)Nc2nc3ccc(S(=O)(=O)N(C)C)cc3s2)cc(OC)c1OC	-11	35*	-7	-7	-18	-3	-30	-35
C=CCNC(=S)N/N=C/c1ccc(C(F)(F)F)cc1	-5	0	0	-2	0	-1	x	x
COc1ccc(Cl)cc1NC(=O)CN1CCC(NC(=O)C2CC2)CC1	-5	-6	-6	-3	-2	-3	x	x
Cc1cccc(C2=NN(c3ccc(Br)cc3)[C@@H](C(=O)N3CCOC3=O)[C@@H]2c2ccc(F)cc2)c1	-1	26*	-4	-2	35*	1	-29	-35
